ChEMBL document CHEMBL1148118, “Immunomodulatory proanthocyanidins from Ecdysanthera utilis” (J Nat Prod, 2002)
Activity calls are given as the source filed them. The rule behind the calls is not given here.

How the values were obtained:
Format in all cases: functional, cell-based
PBMC [1] = experiment: Immunomodulatory activity in PHA-stimulated human PBMC assessed as inhibition of IL2 production after 3 days by enzyme immuno assay
Outline: (§1)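 Human PBMC isolated by Ficoll-Hypaque density gradient, resuspended in RPMI-1640 with 2% FCS and penicillin/streptomycin. 2 × 10^5 cells/well cultured with PHA (5 µg/mL) plus 0, 6, 12.5, 25, 50 or 100 µM compound for 3 days. IL-2 and IFN-γ measured in the supernatants by EIA. Each point is the mean of three independent experiments.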

PBMC [2] = experiment: Immunomodulatory activity in PHA-stimulated human PBMC assessed as inhibition of IFN-gamma production after 3 days by enzyme immuno assay; outline: as §1
PBMC [3] = experiment: Inhibition of PHA-stimulated human PBMC proliferation assessed as [3H]thymidine uptake after 3 days by scintillation counting
Outline: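 Ficoll-Hypaque-isolated human PBMC at 2 × 10^6 cells/mL in RPMI-1640 with 2% FCS, 100 µL/well, with or without 5 µg/mL PHA plus test compound. Incubated 3 days at 37 °C in 5% CO2. 3H-thymidine (1 µCi/well) was then added for 16 h, and cells were harvested onto glass-fiber filters for scintillation counting. % inhibition = (control CPM − treated CPM)/control CPM × 100. DMSO 0.1% vehicle.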

| SMILES | Activity (PBMC [3]) | also measured |
| --- | --- | --- |
| Oc1cc(O)c2c(c1)O[C@@]1(c3ccc(O)c(O)c3)Oc3cc(O)c4c(c3[C@@H]2[C@H]1O)O[C@H](c1ccc(O)c(O)c1)[C@@H](O)C4 [PROANTHOCYANIDIN A1] | – | Activity (PBMC [1]): Dose-dependent effect; IC50 (PBMC [1]; 72 h): 25 µM; Activity (PBMC [2]): Dose-dependent effect; IC50 (PBMC [2]; 72 h): 5.1 µM; IC50 (PBMC [3]): 30.6 µM |
| Oc1cc(O)c2c(c1)O[C@@]1(c3ccc(O)c(O)c3)Oc3cc(O)c4c(c3[C@@H]2[C@H]1O)O[C@H](c1ccc(O)c(O)c1)[C@H](O)[C@@H]4c1c(O)cc(O)c2c1O[C@H](c1ccc(O)c(O)c1)[C@H](O)C2 | inactive | – |
| Oc1cc(O)c2c(c1)O[C@H](c1ccc(O)c(O)c1)[C@H](O)C2 | inactive | – |
| Oc1cc(O)c2c(c1)O[C@@]1(c3ccc(O)c(O)c3)Oc3cc(O)c4c(c3[C@@H]2[C@H]1O)O[C@H](c1ccc(O)c(O)c1)[C@H](O)C4 | inactive | – |
| Oc1cc(O)c2c(c1)O[C@H](c1ccc(O)c(O)c1)[C@H](O)[C@H]2c1c(O)cc(O)c2c1O[C@H](c1ccc(O)c(O)c1)[C@H](O)C2 | inactive | – |
| Oc1cc(O)c2c(c1)O[C@@]1(c3ccc(O)c(O)c3)Oc3cc(O)c4c(c3[C@@H]2[C@H]1O)O[C@@]1(c2ccc(O)c(O)c2)Oc2cc(O)c3c(c2[C@@H]4[C@@H]1O)O[C@H](c1ccc(O)c(O)c1)[C@H](O)C3 | inactive | – |
| Oc1cc(O)c2c(c1)O[C@H](c1ccc(O)c(O)c1)[C@H](O)[C@H]2c1c(O)cc(O)c2c1O[C@@]1(c3ccc(O)c(O)c3)Oc3cc(O)c4c(c3[C@@H]2[C@H]1O)O[C@H](c1ccc(O)c(O)c1)[C@H](O)[C@@H]4c1c(O)cc(O)c2c1O[C@H](c1ccc(O)c(O)c1)[C@H](O)C2 | inactive | – |
